Measured values reported in ChEMBL document CHEMBL3045981, “Synthesis and insecticidal activities of novel N-sulfenyl-N'-tert-butyl-N,N'-diacylhydrazines. 2. N-substituted phenoxysulfenate derivatives” (2008).
Converted amounts (≈) assume the structure as drawn.

Experiments:
Format in all cases: functional
[1] = tested on: Mythimna separata; assay: Stomach toxicity against Mythimna separata (Oriental armyworm) fourth-instar larvae reared on compound pre-treated corn leaves assessed as insect mortality at 2.5 mg/kg measured 4 days post compound treatment
[2] = tested on: Mythimna separata; assay: Stomach toxicity against Mythimna separata (Oriental armyworm) fourth-instar larvae reared on compound pre-treated corn leaves assessed as insect mortality at 5 mg/kg measured 4 days post compound treatment
[3] = tested on: Mythimna separata; assay: Stomach toxicity against Mythimna separata (Oriental armyworm) fourth-instar larvae reared on compound pre-treated corn leaves assessed as insect mortality at 10 mg/kg measured 4 days post compound treatment
[4] = tested on: Mythimna separata; assay: Stomach toxicity against Mythimna separata (Oriental armyworm) fourth-instar larvae reared on compound pre-treated corn leaves assessed as insect mortality at 25 mg/kg measured 4 days post compound treatment
[5] = tested on: Mythimna separata; assay: Stomach toxicity against Mythimna separata (Oriental armyworm) fourth-instar larvae reared on compound pre-treated corn leaves assessed as insect mortality at 50 mg/kg measured 4 days post compound treatment
[6] = tested on: Ostrinia furnacalis; assay: Contact toxicity against Ostrinia furnacalis (Asian corn borer) fourth-instar larvae exposed to compound on thoracic tergite region assessed as insect mortality measured 48 hr post compound treatment
Outline: (§1)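 Topical application: each fourth-instar larva received 1 µL of acetone dilution on the thoracic tergite via automatic microapplicator; five to seven concentrations. Acetone-only control. Usually 40 insects per dose, four replicates. Larvae returned to standard rearing at 25 ± 1 °C. Mortality read 48 h after treatment, Abbott-corrected, and LD50 (median lethal dose) derived.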

[7] = tested on: Helicoverpa armigera; assay: Contact toxicity against Helicoverpa armigerafourth-instar larvae exposed to compound on thoracic tergite region assessed as insect mortality measured 48 hr post compound treatment; outline: as §1
[8] = tested on: Spodoptera litura; assay: Contact toxicity against Spodoptera litura fourth-instar larvae exposed to compound on thoracic tergite region assessed as insect mortality measured 48 hr post compound treatment; outline: as §1
[9] = tested on: Spodoptera litura; assay: Stomach toxicity against Spodoptera litura third-instar larvae reared on compound pre-treated cabbage leaves assessed as insect mortality measured 3 days post compound treatment
Outline: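 Leaf-dip: cabbage leaf discs (5 cm × 3 cm) dipped 3 s in test solution, air-dried, placed singly in 80 cm³ boxes. Five third-instar larvae per disc. Water- and acetone-treated leaves as controls. Held at 25 ± 1 °C. Mortality scored on a dead/alive basis 3 days after treatment and Abbott-corrected.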

SMILES	mortality at 2.5 mg/kg [1] [%]	mortality at 5 mg/kg [2] [%]	also measured
CCc1ccc(C(=O)N(N(SOc2ccc(-c3ccccc3)cc2)C(=O)c2cc(C)cc(C)c2)C(C)(C)C)cc1	90	100	
Cc1cc(C)cc(C(=O)N(N(SOc2ccc(Cl)cc2)C(=O)c2ccc3c(c2C)OC(C)C3)C(C)(C)C)c1 (stereo not drawn)	90	100	
CCc1ccc(C(=O)N(N(SOc2ccccc2C)C(=O)c2cc(C)cc(C)c2)C(C)(C)C)cc1	60	100	
Cc1ccc(OSN(C(=O)c2ccccc2)N(C(=O)c2ccccc2)C(C)(C)C)cc1			mortality at 10 mg/kg [3]: 10%; mortality at 25 mg/kg [4]: 80%; mortality at 50 mg/kg [5]: 100%
CCc1ccc(C(=O)N(N(SOc2cccc(C)c2)C(=O)c2cc(C)cc(C)c2)C(C)(C)C)cc1	70	95	
CCc1ccc(C(=O)N(N(SOc2ccc(Br)cc2)C(=O)c2cc(C)cc(C)c2)C(C)(C)C)cc1	50	100	
CCc1ccc(C(=O)N(N(SOc2ccc(Cl)cc2Cl)C(=O)c2cc(C)cc(C)c2)C(C)(C)C)cc1	40	90	
CC(C)(C)N(NC(=O)c1ccc(Cl)cc1)C(=O)c1ccccc1 [HALOFENOZIDE]	10	70	mortality at 50 mg/kg [5]: 100%
CCc1ccc(C(=O)N(N(SOc2cccc(OC)c2)C(=O)c2cc(C)cc(C)c2)C(C)(C)C)cc1	50	100	
CC(C)(C)N(NC(=O)c1ccccc1)C(=O)c1ccccc1 [RH-5849]			mortality at 10 mg/kg [3]: 0%; mortality at 25 mg/kg [4]: 70%; mortality at 50 mg/kg [5]: 100%
CCc1ccc(C(=O)N(N(SOc2c(Cl)cc(Cl)cc2Cl)C(=O)c2cc(C)cc(C)c2)C(C)(C)C)cc1	50	90	
CCc1ccc(C(=O)N(N(SOc2ccccc2)C(=O)c2cc(C)cc(C)c2)C(C)(C)C)cc1	70	90	mortality at 10 mg/kg [3]: 100%; mortality at 25 mg/kg [4]: 100%; mortality at 50 mg/kg [5]: 100%
COc1cccc(C(=O)NN(C(=O)c2cc(C)cc(C)c2)C(C)(C)C)c1C [METHOXYFENOZIDE]	100	100	
CCc1ccc(C(=O)N(N(SOc2cccc(C(=O)OC)c2)C(=O)c2cc(C)cc(C)c2)C(C)(C)C)cc1	80	90	
Cc1cc(C)cc(C(=O)N(NC(=O)c2ccc3c(c2C)OC(C)C3)C(C)(C)C)c1 (stereo not drawn) [FUXIAN]	90	100	
CC(C)(C)N(C(=O)c1ccccc1)N(SOc1ccccc1)C(=O)c1ccccc1			mortality at 10 mg/kg [3]: 0%; mortality at 25 mg/kg [4]: 100%; mortality at 50 mg/kg [5]: 100%
CCc1ccc(C(=O)N(N(SOc2ccccc2C(=O)OC)C(=O)c2cc(C)cc(C)c2)C(C)(C)C)cc1	60	100	
CCc1ccc(C(=O)N(N(SOc2ccc(OC)cc2)C(=O)c2cc(C)cc(C)c2)C(C)(C)C)cc1	80	100	
CC(C)(C)N(C(=O)c1ccc(Cl)cc1)N(SOc1ccc(Cl)cc1)C(=O)c1ccccc1	0	30	mortality at 10 mg/kg [3]: 100%; mortality at 25 mg/kg [4]: 100%
CCc1ccc(C(=O)N(N(SOc2ccccc2Br)C(=O)c2cc(C)cc(C)c2)C(C)(C)C)cc1	30	100	
CCc1ccc(C(=O)N(N(SOc2ccccc2OC)C(=O)c2cc(C)cc(C)c2)C(C)(C)C)cc1	80	90	
CC(C)(C)N(C(=O)c1ccccc1)N(SOc1ccc(Cl)cc1)C(=O)c1ccccc1			mortality at 10 mg/kg [3]: 0%; mortality at 25 mg/kg [4]: 100%; mortality at 50 mg/kg [5]: 100%
CCc1ccc(C(=O)N(N(SOc2ccc(C)c(C)c2)C(=O)c2cc(C)cc(C)c2)C(C)(C)C)cc1	10	70	
CCc1ccc(C(=O)N(N(SOc2cccc(Cl)c2)C(=O)c2cc(C)cc(C)c2)C(C)(C)C)cc1	80	90	
CCc1ccc(C(=O)NN(C(=O)c2cc(C)cc(C)c2)C(C)(C)C)cc1 [TEBUFENOZIDE]	55	95	LD50 [6]: 59.4 mg/kg; LD50 [7]: 1310 mg/kg; LD50 [8]: 527 mg/kg; LC50 [9]: 11.2 µg/mL (≈ 31.7 µM); mortality at 10 mg/kg [3]: 100%
CCc1ccc(C(=O)N(N(SOc2ccccc2Cl)C(=O)c2cc(C)cc(C)c2)C(C)(C)C)cc1	80	95	
CCc1ccc(C(=O)N(N(SOc2ccc(C)cc2)C(=O)c2cc(C)cc(C)c2)C(C)(C)C)cc1	30	100	
CCc1ccc(C(=O)N(N(SOc2ccc(C(=O)OC)cc2)C(=O)c2cc(C)cc(C)c2)C(C)(C)C)cc1	100	100	
COc1cccc(C(=O)N(N(SOc2ccc(Cl)cc2)C(=O)c2cc(C)cc(C)c2)C(C)(C)C)c1C	100	100	
